Experimental data as given in ChEMBL document CHEMBL1134486, “Synthesis and biological evaluation of purine-containing butenolides” (J Med Chem, 2001).

Target: T1, Adenosine deaminase (Bos taurus) (UniProt P56658)
T1 sequence (whole entry): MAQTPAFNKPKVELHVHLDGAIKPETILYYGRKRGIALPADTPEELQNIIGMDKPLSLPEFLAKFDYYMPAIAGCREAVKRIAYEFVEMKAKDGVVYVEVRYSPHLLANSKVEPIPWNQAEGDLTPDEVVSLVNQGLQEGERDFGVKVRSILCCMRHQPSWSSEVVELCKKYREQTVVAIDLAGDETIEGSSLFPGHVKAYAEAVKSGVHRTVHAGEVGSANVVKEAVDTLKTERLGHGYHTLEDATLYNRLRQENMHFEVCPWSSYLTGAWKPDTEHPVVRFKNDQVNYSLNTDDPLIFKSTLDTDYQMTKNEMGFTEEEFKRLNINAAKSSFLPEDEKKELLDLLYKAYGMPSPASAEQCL
Assay: Relative Vmax value of the compound
In short: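 Deamination rates followed with calf mucosal ADA (EC 3.5.4.4) in buffer solutions; Km and Vmax relative to adenosine as substrate; inhibition (Ki) assessed with adenosine as substrate.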

Relative Vmax: 1
SMILES: Nc1ncnc2c1ncn2[C@@H]1O[C@H](CO)[C@@H](O)[C@H]1O
